Results of several laboratories.
Each line is one published result; the experiments were not run side by side.

| Structure (SMILES) | tested on | assay | test system | setting | endpoint | result |
| --- | --- | --- | --- | --- | --- | --- |
| COc1ccc([S+]([O-])c2ccc(C)cc2)c(OC)c1OC (stereo not drawn) | – | tubulin polymerisation, inhibitor, absorbance | – | pH 6.6 | IC50 | > 40 µM |
| C=CS(=O)(=O)Nc1ccc(CCn2cc(C[C@@]3(O)C[C@@H]4c5cc(OCc6cc(C)cc(C)c6)c(OCc6cc(C)cc(C)c6)cc5CCN4[C@@H](C)C3)nn2)cc1 | ASPC1 | cell growth or viability, MTT | – | – | IC50 | 1.88 µM |
| Cc1ccccc1-n1cc(Cn2c(C(=O)O)nc3ccccc3c2=O)nn1 | Nakaseomyces glabratus | microbial growth, broth dilution | ATCC90030 | 24 h | IC50 | 358 µg/mL |
| COc1ccc(Sc2ccc(OC)c(OC)c2OC)cc1 | – | tubulin polymerisation, inhibitor, absorbance | – | pH 6.6 | IC50 | 16 µM |
| C#CC[C@]1(O)C[C@@H]2c3cc(OCc4cc(C)cc(C)c4)c(OCc4cc(C)cc(C)c4)cc3CCN2[C@@H](C)C1 | ASPC1 | cell growth or viability, MTT | – | – | IC50 | 0.791 µM |
| COc1cc(Nc2nccc(-c3cnn4nc(OC)ccc34)n2)cc(C(F)(F)F)c1 | ASPC1 | cell growth or viability, ATP luminescence | – | – | IC50 | 0.98 µM |
| C=CS(=O)(=O)Nc1ccc(Cn2cc(C[C@@]3(O)C[C@@H]4c5cc(OCc6cc(C)cc(C)c6)c(OCc6cc(C)cc(C)c6)cc5CCN4[C@@H](C)C3)nn2)cc1 | ASPC1 | cell growth or viability, MTT | – | – | IC50 | 0.823 µM |
| COc1ccc(S(=O)(=O)c2ccc(OC)c(OC)c2OC)cc1 | – | tubulin polymerisation, inhibitor, absorbance | – | pH 6.6 | IC50 | > 40 µM |
| C[C@@H](Oc1cc(-c2cnn(C3CCNCC3)c2)cnc1N)c1c(Cl)ccc(F)c1Cl | KARPAS-299 | cell growth or viability, MTT | – | 0.04 µg/mL, 72 h | inhibition | 58.8% |
| CC(C)C[C@H](NC(=O)[C@H](Cc1ccccc1)NC(=O)c1cnccn1)B(O)O | HCC1569 | cell growth or viability, ATP luminescence | – | – | IC50 | 0.0049 µM |
| Cc1cc(Nc2ncc(Cl)c(Nc3ccccc3S(=O)(=O)C(C)C)n2)c(OC(C)C)cc1C1CCNCC1 | KARPAS-299 | cell growth or viability, MTT | – | 0.02058 µg/mL, 72 h | inhibition | 22.4% |
| COc1ccc(Cn2cc(C[C@@]3(O)C[C@@H]4c5cc(OCc6cc(C)cc(C)c6)c(OCc6cc(C)cc(C)c6)cc5CCN4[C@@H](C)C3)nn2)cc1 | ASPC1 | cell growth or viability, MTT | – | – | IC50 | 1.28 µM |
